Assay results as given in ChEMBL document CHEMBL1255454, “Systematic approach to optimizing specifically targeted antimicrobial peptides against Streptococcus mutans” (2010).
Values after ≈ are worked out from the molar mass of the structure shown. Active and inactive are the calls of the source. The calls are words filed in the database; no cut-off is given here.

Experiments:
Streptococcus mutans [1] = experiment: Antimicrobial activity against Streptococcus mutans UA159 assessed as inhibition of bacterial biofilm formation at 25 uM after 3 mins by fluorescence assay; type: functional
Procedure, shortened: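 S. mutans UA159 overnight culture was diluted 1:5,000 in TH with 1% sucrose and grown as biofilm for 24 h. Biofilms were exposed 3 min at room temperature to 25 µM fluorescein-labelled peptide in HEPES/NaHCO3/NaCl/MgCl2 buffer with 0.1% CTAB, pH 7.4, then washed twice. Green fluorescence images were taken and biofilm-associated green pixels quantified as binding intensity units.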

Streptococcus mutans [2] = experiment: Antimicrobial activity against Streptococcus mutans UA159 after 16 to 20 hrs by broth microdilution assay; type: functional
Procedure, shortened: (§1)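 Broth microdilution. Twofold peptide dilutions were made in 50% BHI–50% sterile water for oral streptococci and in 1× Mueller-Hinton broth for the other bacteria. First round 500 to 0.97 µg/ml; a second round of 64 to 0.5 µg/ml was run in some cases, reporting its mode. Inoculum ~1 × 10^5 CFU/ml, 37°C for 16–20 h. Read A600; MIC taken as complete inhibition or ≥90% turbidity reduction versus peptide-free control.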

Streptococcus sobrinus = experiment: Antimicrobial activity against Streptococcus sobrinus ATCC 33478 after 16 to 20 hrs by broth microdilution assay; type: functional; procedure, shortened: as §1
Streptococcus sanguinis [3] = experiment: Antimicrobial activity against Streptococcus sanguinis NY101 after 16 to 20 hrs by broth microdilution assay; type: functional; procedure, shortened: as §1
Streptococcus mitis [4] = experiment: Antimicrobial activity against Streptococcus mitis ATCC 903 after 16 to 20 hrs by broth microdilution assay; type: functional; procedure, shortened: as §1
[5] = Antimicrobial activity against Streptococcus gordonii Challis DL1 after 16 to 20 hrs by broth microdilution assay; type: functional, Streptococcus gordonii str. Challis; procedure, shortened: as §1
Staphylococcus aureus = experiment: Antimicrobial activity against methicillin-resistant Staphylococcus aureus after 16 to 20 hrs by broth microdilution assay; type: functional
Procedure, shortened: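 MRSA grown aerobically in BHI at 37°C. Broth microdilution: 2-fold peptide dilutions in 1× Mueller-Hinton broth, first round 500 to 0.97 µg/ml; if activity below 62.5 µg/ml, sometimes a second round at 64 to 0.5 µg/ml, reporting the mode. Inoculum ~1 × 10^5 CFU/ml, 37°C for 16-20 h. A600 read. MIC = lowest concentration giving complete inhibition or ≥90% turbidity reduction versus peptide-free control.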

Enterococcus faecalis = experiment: Antimicrobial activity against Enterococcus faecalis after 16 to 20 hrs by broth microdilution assay; type: functional; procedure, shortened: as §1
Pseudomonas aeruginosa = experiment: Antimicrobial activity against Pseudomonas aeruginosa PAK after 16 to 20 hrs by broth microdilution assay; type: functional; procedure, shortened: as §1
Escherichia coli = experiment: Antimicrobial activity against Escherichia coli W3110 after 16 to 20 hrs by broth microdilution assay; type: functional; procedure, shortened: as §1
Streptococcus mutans [6] = experiment: Antimicrobial activity against Streptococcus mutans UA159 assessed as inhibition of viability of bacterial biofilm at 25 ug/ml treated for 1 min measured after 4 hrs; type: functional
Procedure, shortened: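 S. mutans biofilms were seeded from overnight culture diluted 1:50 in TH broth with 0.5% sucrose, centrifuged, and grown 4 h anaerobically at 37°C. They were exposed to peptide in 1× PBS for about 1 min, washed, and given fresh TH broth without sucrose. Recovery was read as A600 after 4 h anaerobic incubation at 37°C. Three experiments; unpaired t test.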

Streptococcus mutans [7] = experiment: Antimicrobial activity against Streptococcus mutans JM11 assessed as inhibition of bacterial biofilm formation at 50 uM after 10 mins; type: functional
Procedure, shortened: (§2)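 Mixed-species biofilms were grown 24 h at 37°C anaerobically in TH with 50% filter-sterilized pooled human saliva and 1% sucrose. Inoculum: S. mutans JM11 at 1 × 10^6 CFU/well plus S. oralis, S. gordonii, S. sanguinis, S. mitis and S. salivarius at 2 × 10^5 CFU/well each. Survivors were plated on TH agar for total streptococci and on TH agar with 800 µg/ml spectinomycin for JM11. Detection limit 100 CFU/ml.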

Streptococcus oralis = experiment: Antimicrobial activity against Streptococcus oralis assessed as inhibition of bacterial biofilm formation at 50 uM after 10 mins; type: functional; procedure, shortened: as §2
Streptococcus gordonii = experiment: Antimicrobial activity against Streptococcus gordonii assessed as inhibition of bacterial biofilm formation at 50 uM after 10 mins; type: functional; procedure, shortened: as §2
Streptococcus sanguinis [8] = experiment: Antimicrobial activity against Streptococcus sanguinis assessed as inhibition of bacterial biofilm formation at 50 uM after 10 mins; type: functional; procedure, shortened: as §2
Streptococcus mitis [9] = experiment: Antimicrobial activity against Streptococcus mitis assessed as inhibition of bacterial biofilm formation at 50 uM after 10 mins; type: functional; procedure, shortened: as §2
Streptococcus salivarius = experiment: Antimicrobial activity against Streptococcus salivarius assessed as inhibition of bacterial biofilm formation at 50 uM after 10 mins; type: functional; procedure, shortened: as §2
Streptococcus mutans [10] = experiment: Antimicrobial activity against Streptococcus mutans UA159 at 25 ug/ml after 30 mins by time-kill assay; type: functional
Procedure, shortened: (§3)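 Time-kill. Overnight cultures were diluted in BHI to A600 0.08 and treated with peptide at 25 µg/ml for 30 s to 2 h. Aliquots were diluted 1:50 in BHI, held on ice, plated and counted after 24 h as surviving CFU/ml. Three independent experiments, mean with SD; unpaired Student t test.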

Streptococcus mitis [11] = experiment: Antimicrobial activity against Streptococcus mitis ATCC 903 at 25 ug/ml after 30 mins by time-kill assay; type: functional, organism-based; procedure, shortened: as §3
[12] = system: Streptococcus gordonii str. Challis; experiment: Antimicrobial activity against Streptococcus gordonii Challis DL1 at 25 ug/ml after 30 mins by time-kill assay; type: functional; procedure, shortened: as §3
Streptococcus sanguinis [13] = experiment: Antimicrobial activity against Streptococcus sanguinis NY101 at 25 ug/ml after 30 mins by time-kill assay; type: functional, organism-based; procedure, shortened: as §3

| Compound | inhibition (Streptococcus mutans [1]) | MIC (Streptococcus mutans [2]) | MIC (Streptococcus sobrinus) | MIC (Streptococcus sanguinis [3]) | MIC (Streptococcus mitis [4]) | MIC [5] | MIC (Staphylococcus aureus) | MIC (Enterococcus faecalis) | MIC (Pseudomonas aeruginosa) | MIC (Escherichia coli) | further results |
| --- | --- | --- | --- | --- | --- | --- | --- | --- | --- | --- | --- |
| H-WWHSWWSTW-NH2 | Active | 125 µg/mL | 125 µg/mL | 125 µg/mL | 125 µg/mL | 125 µg/mL | > 125 µg/mL | > 125 µg/mL | > 125 µg/mL | 125 µg/mL | – |
| H-FIKHFIHRFSATRWRWRWF-NH2 | Active | 8 µg/mL | – | 32 µg/mL | 16 µg/mL | 32 µg/mL | 125 µg/mL | – | 62.5 µg/mL | – | inhibition (Streptococcus mutans [6]): Active; inhibition (Streptococcus mutans [7]): Active; inhibition (Streptococcus oralis): inactive; inhibition (Streptococcus gordonii): inactive; inhibition (Streptococcus sanguinis [8]): inactive; inhibition (Streptococcus mitis [9]): inactive; inhibition (Streptococcus salivarius): inactive |
| H-FHFHLHFSATFIKHFIHRF-NH2 | Active | 16 µg/mL | 250 µg/mL | 62.5 µg/mL | – | – | 125 µg/mL | 62.5 µg/mL | 125 µg/mL | 125 µg/mL | – |
| CC[C@H](C)[C@H](NC(=O)[C@H](Cc1ccccc1)NC(=O)[C@H](Cc1cnc[nH]1)NC(=O)[C@H](CCCCN)NC(=O)[C@@H](NC(=O)[C@H](Cc1ccccc1)NC(=O)[C@@H]1CCCN1C(=O)[C@H](Cc1ccc(O)cc1)NC(=O)[C@@H]1CCCN1C(=O)[C@H](Cc1ccccc1)NC(=O)[C@@H](Cc1cnc[nH]1)NC(=O)[C@@H](CC(C)C)NC(=O)[C@@H](Cc1cnc[nH]1)NC(=O)[C@@H](Cc1ccccc1)NC(=O)[C@@H](Cc1cnc[nH]1)NC(=O)[C@H](N)Cc1ccccc1)[C@@H](C)CC)C(=O)N[C@@H](Cc1cnc[nH]1)C(=O)N[C@@H](CCCNC(=N)N)C(=O)N[C@@H](Cc1ccccc1)C(N)=O | – | 32 µg/mL (≈ 12.5 µM) | 62.5 µg/mL (≈ 24.3 µM) | 62.5 µg/mL (≈ 24.3 µM) | – | – | > 500 µg/mL | 250 µg/mL (≈ 97.4 µM) | 125 µg/mL (≈ 48.7 µM) | 125 µg/mL (≈ 48.7 µM) | – |
| H-FHFHLHFASASAFIKHFIHRF-NH2 | – | 16 µg/mL | 32 µg/mL | 32 µg/mL | – | – | 62.5 µg/mL | 62.5 µg/mL | 125 µg/mL | 62.5 µg/mL | – |
| H-WWQDWWNEW-NH2 | Active | > 500 µg/mL | > 500 µg/mL | > 500 µg/mL | > 500 µg/mL | > 500 µg/mL | > 500 µg/mL | > 500 µg/mL | > 500 µg/mL | > 500 µg/mL | – |
| H-RWRWRWF-NH2 | Active | 4 µg/mL | – | 32 µg/mL | 32 µg/mL | 32 µg/mL | 32 µg/mL | – | 32 µg/mL | – | Activity (Streptococcus mutans [10]): Active; Activity (Streptococcus mitis [11]): Active; Activity [12]: Active; Activity (Streptococcus sanguinis [13]): Active; inhibition (Streptococcus mutans [6]): Active; inhibition (Streptococcus oralis): inactive; inhibition (Streptococcus gordonii): inactive; inhibition (Streptococcus sanguinis [8]): inactive; inhibition (Streptococcus mitis [9]): inactive; inhibition (Streptococcus salivarius): inactive |
| H-AAKHAAHRA-NH2 | inactive | > 500 µg/mL | > 500 µg/mL | > 500 µg/mL | > 500 µg/mL | > 500 µg/mL | > 500 µg/mL | > 500 µg/mL | > 500 µg/mL | > 500 µg/mL | – |
| H-FHFHLHFPSPSPFIKHFIHRF-NH2 | – | 32 µg/mL | 125 µg/mL | 125 µg/mL | – | – | > 500 µg/mL | 250 µg/mL | 125 µg/mL | 62.5 µg/mL | – |
| H-WWKDWWERW-NH2 | Active | > 500 µg/mL | > 500 µg/mL | > 500 µg/mL | > 500 µg/mL | > 500 µg/mL | > 500 µg/mL | > 500 µg/mL | > 500 µg/mL | > 500 µg/mL | – |
